# Experimental data as given in ChEMBL document CHEMBL2086287, “An efficient one-pot synthesis and photoinduced DNA cleavage studies of 2-chloro-3-(5-aryl-4,5-dihydroisoxazol-3-yl)quinolines” (Bioorg Med Chem Lett, 2012).
# Experiments:
# Nucleic Acid [1] = experiment: Induction of Escherichia coli pUC19 DNA cleavage assessed as conversion of supercoiled DNA to nicked form of DNA at 60 uM treated after 2 hrs before UV-vis irradiation measured after 1 hr by ethidium bromide staining; type: nucleic-acid assay
# Procedure, shortened: (§1)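 pUC-19 plasmid DNA photolysed at 365 nm for 2 h in 1:9 DMSO:Tris buffer ([…], pH 7.2) with test compound at 40–80 μM, 37 °C. A control lane without compound and dark-incubated samples were run alongside. Cleavage read by gel separation as the percentage of supercoiled (Form I) DNA converted to nicked (Form II) and linear (Form III) forms.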
# Nucleic Acid [2] = experiment: Induction of Escherichia coli pUC19 DNA cleavage assessed as conversion of supercoiled form of DNA to nicked and linear form of DNA at 80 uM treated after 2 hrs before UV-vis irradiation measured after 1 hr by ethidium bromide staining
# Nucleic Acid [3] = experiment: Induction of Escherichia coli pUC19 DNA cleavage assessed as conversion of supercoiled DNA to nicked form of DNA at 40 uM […] by ethidium bromide staining; type: nucleic-acid assay; procedure, shortened: as §1
SMILES,Activity (Nucleic Acid [1]),Activity (Nucleic Acid [2]),Activity (Nucleic Acid [3])
O=[N+]([O-])c1ccc(C2=NOC(c3cc4ccccc4nc3Cl)C2)cc1 (stereo unspecified),50%,85%,20%
Clc1ccc(C2=NOC(c3cc4ccccc4nc3Cl)C2)cc1 (stereo unspecified),50%,85%,20%
COc1ccc(C2=NOC(c3cc4ccccc4nc3Cl)C2)cc1 (stereo unspecified),50%,85%,20%
Clc1nc2ccccc2cc1C1CC(c2ccccc2)=NO1 (stereo unspecified),50%,85%,20%
Clc1nc2ccccc2cc1C1CC(c2ccc(Br)cc2)=NO1 (stereo unspecified),50%,85%,20%
Oc1ccc(C2=NOC(c3cc4ccccc4nc3Cl)C2)cc1 (stereo unspecified),50%,85%,20%
Cc1ccc(C2=NOC(c3cc4ccccc4nc3Cl)C2)cc1 (stereo unspecified),50%,85%,20%
